In article PMC8114230 (Inorganic chemistry, 2020):
Several values for one entry are separate records, joined by “and”; a condition that tells them apart may be missing. Identical values can stand only once. Entries after “also recorded” stand apart in the source; their conditions may differ. Like-named read-outs stand apart in the source and are kept apart here. Marks after values point to notes of the source that are not given here.

Columns and labels:
[1] = Cyclic voltammetry in acetonitrile; format: physicochemical; details: 0.10 M TBAP, irreversible reduction peak
[2] = Luminescence lifetime measurements in PBS; format: physicochemical; details: for luminescence lifetime τN2: nitrogen-saturated PBS (pH 7.4); for luminescence lifetime τ: air-equilibrated PBS, 10 μM
Procedure, shortened: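 Test compound was measured at 10 μM in PBS. Time-resolved photon counts were collected in 40 ns bins and fitted to a standard exponential decay. For deoxygenated samples, nitrogen was bubbled through the PBS solution for 20 min before measurement.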

[3] = system: HeLa cells; assay: Intracellular luminescence by confocal fluorescence microscopy; format: cell-based; details: 10 μM, 2 h
Procedure, shortened: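 HeLa cells were kept in DMEM with 10% FBS at 37 °C and 5% CO2. 1 × 10^5 cells were seeded on glass-bottom dishes, and after 24 h they were exposed to the test compound (10 μM in DMEM) for 2 h. Cells were then washed with PBS and imaged in HEPES imaging buffer, pH 7.4. Confocal excitation was 405 nm with 410–550 nm emission. Corrected total cell fluorescence was averaged over at least ten cells.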

[4] = system: HeLa cells; assay: Thioflavin T; format: cell-based; details: 10 μM, 30 min post-treatment
Procedure, shortened: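 About 1 × 10^5 HeLa cells were seeded on glass-bottom dishes. After 24 h they were loaded with 5 μM ThT for 2 h, washed, and given fresh medium. Test compound (10 μM) was added in imaging buffer. Confocal images were taken at 0 and 30 min (ex 405 nm, em 410–550 nm). Corrected total cell fluorescence was computed as integrated density minus cell area × mean background.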

[5] = system: HeLa cells; assay: Puromycin incorporation assay; format: cell-based; details: 10 μM, 2 h, then puromycin
Procedure, shortened: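 HeLa cells were exposed for 2 h to 10 μM test compound or DMSO vehicle. Puromycin (10 μM) was then added, and cells were harvested 10 min later. Lysis was in TBS/1% Triton X-100. Samples were run on SDS-PAGE and blotted to PVDF, with blocking in 5% milk/0.1% Tween-20. Anti-puromycin was applied overnight at 4 °C, then HRP secondary 1 h at room temperature. Detection was by ECL, normalised to β-actin.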

[6] = system: CHOP; assay: CHOP expression Western blot; format: cell-based; details: HeLa cells, 10 μM, 24 h
Procedure, shortened: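 HeLa cells were exposed for 24 h to 10 μM test compound or DMSO vehicle. Lysis was in TBS (pH 7.5) with 1% Triton X-100, DNase and protease inhibitors, on ice 30 min. Samples were run on SDS-PAGE and blotted to PVDF. Blocking was 5% BSA/0.1% Tween-20. Anti-CHOP was applied overnight at 4 °C, then HRP secondary 1 h at room temperature. Detection was by ECL, with β-actin as loading control.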

[7] = Biodistribution in mice; format: in vivo; details: BALB/c mice
Procedure, shortened: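 Female BALB/c mice, 6 weeks old, received a 99mTc tricarbonyl isonitrile analogue (51–104 μCi) with the Re test compound (0.2 μmol; 10 μmol/kg) together through a tail vein catheter in 10% EtOH/saline. Animals were killed at 1, 2 and 4 h, and blood (cardiac puncture), organs, muscle, femur and urine were collected. For Re, tissues were digested in nitric acid for 20 h at 25 °C and measured by ICP-OES with a 20 ppm Tb internal standard. Results were expressed as %ID/g.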

[8] = system: A2780 ovarian cancer xenografts; assay: In vivo tumor growth inhibition, A2780 ovarian cancer xenografts; parameters: species or system NSG mice
Procedure, shortened: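 NSG mice, about 7 weeks old, received A2780 tumour fragments from propagation mice implanted subcutaneously in the left flank. Groups of at least five were treated once tumours exceeded 100 mm3. Dosing was tail-vein injection twice weekly with vehicle (20% DMSO/PBS) or 5, 10 or 20 mg/kg test compound. Body weight and caliper tumour volume were tracked blinded over 27 days. Endpoints were a dimension >30 mm or burden […]; survival was compared with vehicle.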

[9] = Maximum tolerated dose; format: in vivo; details: injections in mice
[10] = Solubility in water or PBS; format: physicochemical
[11] = system: HeLa cells; details: MTT assay; cited from earlier work
[12] = PBS pH 7.4; cited from earlier work
[13] = air-equilibrated PBS; cited from earlier work
[14] = a week in aqueous solution, even in the presence of glutathione; cited from earlier work
[15] = system: HeLa cells; assay: MTT cytotoxicity assay in HeLa cells; format: cell-based; details: 48 h incubation
Procedure, shortened: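 HeLa cells were grown in DMEM with 10% FBS at 37 °C, 5% CO2. Cells were seeded at 4000/well and rested 24 h, then medium was replaced with test-compound dilutions for 48 h. Stocks were in PBS or DMSO. MTT (1 mg/mL in DMEM) was added for 4 h. Formazan was dissolved in 8:1 DMSO/pH 10 glycine buffer and read at 570 nm. Viability was normalised to untreated wells: three independent experiments, six replicates per concentration.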

[16] = Emission spectra and emission quantum yield in PBS; format: physicochemical; details: PBS pH 7.4, ≤1% DMSO, air-equilibrated; for emission quantum yield Φ: relative to quinine sulfate
Procedure, shortened: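 Spectra were taken in PBS pH 7.4 with ≤1% DMSO. Quantum yield was set relative to quinine sulfate (Φ = 0.52, 0.5 M H2SO4), cross-checked against harmaline (Φ = 0.32, 0.05 M H2SO4). Excitation was 350 nm, keeping absorbance below 0.1. At least five concentrations of sample and standard were measured. Absorbance at 350 nm was plotted against integrated emission.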

[17] = system: HeLa cells; assay: Mitochondria morphology; format: cell-based; details: 10 μM, up to 30 min
Procedure, shortened: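 HeLa cells were loaded with MitoTracker Red FM and Hoechst 33342 for 30 min, then washed. At the microscope, test compound was added to 10 μM final in HEPES imaging buffer (pH 7.4). Confocal images were taken every 2 min up to 30 min: MitoTracker ex 561/em 630–700 nm, Hoechst ex 405/em 410–550 nm. Individual mitochondria were counted in ImageJ at 0, 14 and 30 min, alongside untreated cells.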

[18] = tail vein injection, 0.2 μmol Re / ~100 μCi 99mTc

Cc1ccc2ccc3ccc(C)nc3c2n1.O=S(=O)([O-])C(F)(F)F.[C-]#[N+]c1ccc(C)cc1.[C-]#[O+].[C-]#[O+].[C-]#[O+].[Re+] [TRIP-1a, fac-[Re(CO)3(dmphen)(ptolICN)]OTf]
Epc [1]: −1.25 V vs SCE | luminescence lifetime τN2 [2]: 3.5 μs | intracellular localization pattern [3]: primarily localized around the nucleus in a punctate pattern | increase in ThT fluorescence [4]: ≥ 2 fold | inhibition of protein synthesis (puromycin incorporation) [5]: most efficient inhibition of protein synthesis | CHOP expression [6]: induce CHOP expression | rhenium content in blood, muscle and bone ([7]; ICP-OES): below detectable levels | heart and lung accumulation [7, 18]: accumulate in the heart and lungs | kidney uptake [7, 18]: large | liver uptake [7, 18]: moderate | spleen uptake [7, 18]: taken up to a much higher extent in this organ compared to TTIP | effect on tumor growth rate ([8]; 5 mg/kg i.v. twice weekly, 20% DMSO/PBS): no effect on tumor growth rate | effect on tumor growth rate ([8]; 10 mg/kg i.v. twice weekly, 20% DMSO/PBS): no effect on tumor growth rate | effect on tumor growth ([8]; 20 mg/kg i.v. twice weekly, 20% DMSO/PBS): inhibit tumor growth; also recorded: significantly inhibits tumor growth | prolongation of survival relative to the control group ([8]; 20 mg/kg twice weekly): 150% | average tumor volume relative to the vehicle-treated group ([8]; 20 mg/kg, days 10 to 20 after beginning treatment): less than half | side effects / body weight changes ([8]; highest concentrations of TRIP-1a, tumor-bearing NSG mice): minimal body weight changes | local reaction on administration ([8]; i.v. formulation in 20% DMSO/PBS): severe local inflammation | maximum tolerated dose, no obvious sign of distress [9]: ≥ 40 mg/kg | solubility [10]: up to 2 mM | IC50 [11]: 1.4 ± 0.2 µM | emission maximum λ [12]: 505 nm | emission quantum yield Φ [12]: 3.1 ± 0.3% | luminescence lifetime τ [13]: 1.1^c μs | degradation in aqueous solution [14]: no measurable degradation

Cc1ccc(N=[C]=[Re+]2(=[C]=O)(=[C]=O)(=[C]=O)[N]3C=CC=c4ccc5c(c43)[N]2C=CC=5)cc1.O=S(=O)([O-])C(F)(F)F [TRIP-2a, fac-[Re(CO)3(phen)(ptolICN)]OTf]
IC50 [15]: 5.8 ± 0.5 µM | Epc [1]: −1.18 V vs SCE | emission maximum λ [16]: 512 nm | emission quantum yield Φ [16]: 5.3 ± 0.4% | luminescence lifetime τ [2]: 1.8 μs | luminescence lifetime τN2 [2]: 10.9 μs

O=S(=O)([O-])C(F)(F)F.[C-]#[N+]c1ccc(C)cc1.[C-]#[O+].[C-]#[O+].[C-]#[O+].[Re+].c1ccc(-c2ccccn2)nc1 [TRIP-3a, fac-[Re(CO)3(bpy)(ptolICN)]OTf]
IC50 [15]: 27.5 ± 0.6 µM | Epc [1]: −1.18 V vs SCE | emission maximum λ [16]: 523 nm | emission quantum yield Φ [16]: 6.3 ± 0.2% | luminescence lifetime τ [2]: 0.7 μs | luminescence lifetime τN2 [2]: 1.0 μs | change in mitochondrial morphology (mitochondrial fission) [17]: did not give rise to any changes in mitochondrial morphology | inhibition of protein synthesis (puromycin incorporation) [5]: not effective translation inhibitors

N.N.[Cl][Pt][Cl] [cisplatin, reference compound]
IC50 [11]: 6.6 ± 0.7 µM

fac-[Re(CO)3(CF3bpy)(ptolICN)]OTf [TRIP-6a]
IC50 [15]: 53 µM and 53.1 µM | emission maximum λ [16]: 584 nm | emission quantum yield Φ [16]: 0.8% and 0.8 ± 0.1% | luminescence lifetime τ [2]: 0.1 μs | luminescence lifetime τN2 [2]: 0.1 μs | change in mitochondrial morphology (mitochondrial fission) [17]: did not give rise to any changes in mitochondrial morphology | increase in ThT fluorescence [4]: unable to change the ThT fluorescence levels relative to untreated cells | inhibition of protein synthesis (puromycin incorporation) [5]: not effective translation inhibitors | CHOP expression [6]: except for the least cytotoxic compound TRIP-6a

fac-[Re(CO)3(dmbpy)(ptolICN)]OTf [TRIP-4a]
IC50 [15]: 7.6 ± 0.3 µM | Epc [1]: −1.30 V vs SCE | emission maximum λ [16]: 516 nm | emission quantum yield Φ [16]: 6.7 ± 0.1% | luminescence lifetime τ [2]: 0.8 μs | luminescence lifetime τN2 [2]: 1.3 μs

fac-[Re(CO)3(dmobpy)(ptolICN)]OTf [TRIP-5a]
IC50 [15]: 8.4 ± 1.9 µM | Epc [1]: −1.33 V vs SCE | emission maximum λ [16]: 525 nm | emission quantum yield Φ [16]: 3.9 ± 0.3% | luminescence lifetime τ [2]: 0.4 μs | luminescence lifetime τN2 [2]: 0.7 μs

fac-[Re(CO)3(tbutylbpy)(ptolICN)]OTf [TRIP-7a]
IC50 [15]: 1.2 ± 0.5 µM | Epc [1]: −1.30 V vs SCE | emission maximum λ [16]: 518 nm | emission quantum yield Φ [16]: 7.7 ± 0.2% | luminescence lifetime τ [2]: 0.7 μs | luminescence lifetime τN2 [2]: 1.6 μs | intracellular localization pattern [3]: distributed evenly throughout the cytoplasm | increase in ThT fluorescence [4]: ≥ 2 fold | inhibition of protein synthesis (puromycin incorporation) [5]: most efficient inhibition of protein synthesis | CHOP expression [6]: induce CHOP expression
